Reference: article PMC10644204 (Pharmacology Research & Perspectives, 2023)
“And” between values parts separate entries of the source, which are not always exact repeats. Equal entries are not always repeated. “Also recorded” adds a separate entry of the source. Where two headings read alike, the source gives them in different places.

Assays:
healthy participants [1] = assay: Safety assessments; format: in vivo, human; conditions: part 2, GSK'254 500 mg (N = 40)
Procedure, shortened: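 Part 2 healthy participants confined from Day −2 of period 1 to Day 9 of period 4. […] AEs monitored throughout, recording duration, severity, causality and outcome, alongside safety ECGs, laboratory tests, physical examination and vital signs.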

[2] = GSK'254 200 mg QD, treatment-naive people living with HIV-1; cited from earlier work
healthy participants [3] = format: in vivo, human
[4] = Plasma pharmacokinetics, part 1 sentinel cohort; format: in vivo, human
Procedure, shortened: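 Part 1: healthy participants (n = 8) randomised 3:1 to test compound 500 mg or placebo orally once daily for 7 days, given with a moderate-fat meal (~600 cal, 30% fat) 30 min before dosing. Plasma sampled within 40 min predose on Days 1, 5, 6 and 7, and on Day 7 at 0.5–48 h postdose. Validated UHPLC-MS/MS, range 3.00–1000 ng mL−1.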

[5] = tested on: healthy participants and people living with HIV‐1; conditions: short-term administration; cited from earlier work
dogs = conditions: single dose of GSK'254 17 mg kg^−1, cited from earlier work
[6] = GSK'254 200 mg QD, healthy participants, previous studies; cited from earlier work
[7] = GSK'254 500 mg QD, 24 h post-dose

C=C(C)[C@@H]1CC[C@]2(NCCN3CCS(=O)(=O)CC3)CC[C@]3(C)[C@H](CC[C@@H]4[C@@]5(C)CC=C(C6=CC[C@@](CF)(C(=O)O)CC6)C(C)(C)[C@@H]5CC[C@]43C)[C@@H]12 [GSK'254]
Drug-related AE: Fatigue (healthy participants [1]): 0 n (%)
Drug-related AE: Gastrointestinal disorders (healthy participants [1]): 6 (15) n (%)
Drug-related AE: General disorders and administration site conditions (healthy participants [1]): 0 n (%)
Drug-related AE: Maculopapular rash (healthy participants [1]): 1 (3) n (%)
Drug-related AE: Nausea (healthy participants [1]): 2 (5) n (%)
Drug-related AE: Pruritus (healthy participants [1]): 0 n (%)
Drug-related AE: Renal and urinary disorders (healthy participants [1]): 0 n (%)
Drug-related AE: Skin and subcutaneous tissue disorders (healthy participants [1]): 1 (3) n (%)
Drug-related AE: Urinary hesitation (healthy participants [1]): 0 n (%)
Geometric mean Cmax [2]: 1860 ng/mL
Clinically relevant effects on cardiac parameters (QTc prolongation, HR, cardiac conduction) (healthy participants [3]; GSK'254 100 mg QD): No clinically relevant effects on cardiac parameters; also recorded: No clinically relevant effects on QTc prolongation, HR, or cardiac conduction
Observations of ΔQTcF >30 ms (healthy participants [3]; GSK'254 100 mg QD): no participants
Outliers in HR changes (HR >100 bpm with a >25% increase in ΔHR) (healthy participants [3]; GSK'254 100 mg QD): one participant at one time point
Reports of QTcF >450 to ≤480 ms (healthy participants [3]; GSK'254 100 mg QD): one participant (one time point)
LS mean ΔΔHR, lowest across time points (healthy participants [3]; GSK'254 100 mg QD, 0.5 h post-dose, Day 7): −0.2 (−2.17–1.67) bpm
LS mean ΔΔHR, highest across time points (healthy participants [3]; GSK'254 100 mg QD, 24 h post-dose, Day 7): 2.6 (0.70–4.53) bpm
ΔΔQTcF, LS mean (90% CI) (healthy participants [3]; GSK'254 100 mg QD, Day 7, 0.5 h): 1.0 (−1.60, 3.59) ms
ΔΔQTcF, LS mean (90% CI) (healthy participants [3]; GSK'254 100 mg QD, Day 7, 1 h): 0.6 (−2.06, 3.33) ms
ΔΔQTcF, LS mean (90% CI) (healthy participants [3]; GSK'254 100 mg QD, Day 7, 2 h): 1.7 (−1.27, 4.73) ms
ΔΔQTcF, LS mean (90% CI) (healthy participants [3]; GSK'254 100 mg QD, Day 7, 3 h): 1.5 (−1.45, 4.51) ms
ΔΔQTcF, LS mean (90% CI) (healthy participants [3]; GSK'254 100 mg QD, Day 7, 4 h): 1.0 (−1.59, 3.54) ms
ΔΔQTcF, LS mean (90% CI) (healthy participants [3]; GSK'254 100 mg QD, Day 7, 4.5 h): 1.0 (−1.73, 3.82) ms
ΔΔQTcF, LS mean (90% CI) (healthy participants [3]; GSK'254 100 mg QD, Day 7, 5 h): 0.2 (−2.44, 2.80) ms
ΔΔQTcF, LS mean (90% CI) (healthy participants [3]; GSK'254 100 mg QD, Day 7, 6 h): 1.7 (−1.58, 4.97) ms
ΔΔQTcF, LS mean (90% CI) (healthy participants [3]; GSK'254 100 mg QD, Day 7, 8 h): −0.8 (−3.54, 1.90) ms
ΔΔQTcF, LS mean (90% CI) (healthy participants [3]; GSK'254 100 mg QD, Day 7, 10 h): 0.2 (−2.30, 2.65) ms
ΔΔQTcF, LS mean (90% CI) (healthy participants [3]; GSK'254 100 mg QD, Day 7, 12 h): 0.5 (−2.43, 3.35) ms
ΔΔQTcF, LS mean (90% CI) (healthy participants [3]; GSK'254 100 mg QD, Day 7, 24 h): 0.1 (−2.66, 2.76) ms
ΔΔQTcF, LS mean (90% CI) (healthy participants [3]; GSK'254 100 mg QD, Day 7, […]): 1.4 (−1.30, 4.13) ms
ΔΔQTcF, LS mean (90% CI) (healthy participants [3]; GSK'254 100 mg QD, Day 7, pre-dose): 1.4 (−0.88, 3.77) ms
Maximum LS mean ΔΔQTcF (healthy participants [3]; GSK'254 100 mg QD, at 2 and 6 h post-dose on Day 7): 1.7 ms
Upper bound of the 90% CI of LS mean ΔΔQTcF (healthy participants [3]; GSK'254 100 mg QD, through 24 h post-dose on Day 7): < 10 ms
Observations of ΔQTcF >30 ms (healthy participants [3]; GSK'254 500 mg QD): two participants (three time points)
Outliers in HR changes (HR >100 bpm with a >25% increase in ΔHR) (healthy participants [3]; GSK'254 500 mg QD): one participant at one time point
Reports of QTcF >450 to ≤480 ms (healthy participants [3]; GSK'254 500 mg QD): one participant (one time point)
Largest LS mean ΔΔHR (healthy participants [3]; GSK'254 500 mg QD, 10 h post-dose on Day 7): 5.1 bpm
LS mean placebo-corrected change from baseline in PR, lowest across post-dose time points (healthy participants [3]; [7]): −1.8 (−4.00–0.36) ms
LS mean placebo-corrected change from baseline in QRS, maximum value (healthy participants [3]; [7]): 1.4 ms
ΔΔQTcF, LS mean (90% CI) (healthy participants [3]; GSK'254 500 mg QD, Day 7, 0.5 h): 7.2 (4.59, 9.83) ms
ΔΔQTcF, LS mean (90% CI) (healthy participants [3]; GSK'254 500 mg QD, Day 7, 1 h): 4.1 (1.34, 6.79) ms
ΔΔQTcF, LS mean (90% CI) (healthy participants [3]; GSK'254 500 mg QD, Day 7, 2 h): 6.5 (3.46, 9.55) ms
ΔΔQTcF, LS mean (90% CI) (healthy participants [3]; GSK'254 500 mg QD, Day 7, 3 h): 8.1 (5.06, 11.09) ms
ΔΔQTcF, LS mean (90% CI) (healthy participants [3]; GSK'254 500 mg QD, Day 7, 4 h): 8.6 (6.03, 11.22) ms
ΔΔQTcF, LS mean (90% CI) (healthy participants [3]; GSK'254 500 mg QD, Day 7, 4.5 h): 10.6 (7.75, 13.38) ms
ΔΔQTcF, LS mean (90% CI) (healthy participants [3]; GSK'254 500 mg QD, Day 7, 5 h): 9.6 (6.92, 12.24) ms
ΔΔQTcF, LS mean (90% CI) (healthy participants [3]; GSK'254 500 mg QD, Day 7, 6 h): 8.6 (5.27, 11.89) ms
ΔΔQTcF, LS mean (90% CI) (healthy participants [3]; GSK'254 500 mg QD, Day 7, 8 h): 8.1 (5.34, 10.85) ms
ΔΔQTcF, LS mean (90% CI) (healthy participants [3]; GSK'254 500 mg QD, Day 7, 10 h): 8.6 (6.14, 11.15) ms
ΔΔQTcF, LS mean (90% CI) (healthy participants [3]; GSK'254 500 mg QD, Day 7, 12 h): 6.0 (3.07, 8.89) ms
ΔΔQTcF, LS mean (90% CI) (healthy participants [3]; GSK'254 500 mg QD, Day 7, 24 h): 7.7 (4.94, 10.45) ms
ΔΔQTcF, LS mean (90% CI) (healthy participants [3]; GSK'254 500 mg QD, Day 7, […]): 9.2 (6.44, 11.93) ms
ΔΔQTcF, LS mean (90% CI) (healthy participants [3]; GSK'254 500 mg QD, Day 7, pre-dose): 7.1 (4.74, 9.46) ms
LS mean placebo-corrected change from baseline in PR, highest across post-dose time points (healthy participants [3]; GSK'254 500 mg QD, […] post-dose): 3.2 (0.86–5.57) ms
Maximum LS mean ΔΔQTcF (healthy participants [3]; GSK'254 500 mg QD, at 4.5 h post-dose on Day 7): 10.6 ms and 10.6 (7.75–13.38) ms
Clinically relevant effects on heart rate or cardiac conduction (PR and QRS intervals) (healthy participants [3]; both GSK'254 doses (100 and 500 mg QD)): Neither GSK'254 dose had clinically relevant effects on heart rate or cardiac conduction; also recorded: neither GSK'254 dose had a clinically relevant effect on cardiac conduction (PR and QRS intervals) or HR
AUC ([4]; human, plasma, oral, 500 mg): 68800 ng·h/mL
Cmax ([4]; human, plasma, oral, 500 mg): 4440 ng/mL
Cτ, geometric mean (%CVb) ([4]; part 1, GSK'254 500 mg QD 7 days, moderate-fat meal, Day 7, n = 6): 2080 ng mL^−1 and 2080 (32.4) ng mL^−1
Tolerability [5]: generally well tolerated
Maximum concentration (dogs; dog): 7960 ng/mL
QT interval effects (dogs; dogs, telemetry): minimal QT interval effects were observed in one dog
Geometric mean Cmax [6]: 1040 to 1780 ng/mL
